According to ChEMBL document CHEMBL1255284, “Aspergillus section Fumigati: antifungal susceptibility patterns and sequence-based identification” (2008):
≈ marks a conversion by molar mass, not a printed value. Numbered stars: 1 amine (or outer) side, 2 acyl side, 3 side chain; on linkers, the order of the positions; unused ones are H or OH. Bridge positions count the residues as written; N and C are the ends. Square brackets hold non-standard residues; d marks the D form. Peptide text beside a SMILES is read from it. * marks the point of attachment. hTyr(3S-OH,4S-OH,3'-OSO3H) = N[C@H](C(=O)O)[C@H](O)[C@@H](O)c1ccc(O)c(OS(=O)(=O)O)c1; Orn(4R-OH,5R-OH) = O=C([C@H](C[C@@H](O)[C@@H](O)N[*:3])N[*:1])[*:2]; Pro(3S-OH,4S-Me) = C[C@H]1CN[C@H](C(=O)O)[C@H]1O; X1 = CCCCCOc1ccc(-c2cc(-c3ccc(C(=O)*)cc3)no2)cc1; Gln(3R-OH) = NC(=O)C[C@@H](O)[C@H](N)C(=O)O; Hyp = O=C(O)[C@@H]1C[C@@H](O)CN1

Experiments:
[1] = test system: Neosartorya pseudofischeri; assay: Antimicrobial activity against Neosartorya pseudofischeri isolate CNM-CM-4060 obtained from sputum of patient after 48 hrs by broth microdilution method; type: functional; conditions: Aspergillus thermomutatus
How it was run: (§1)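 CLSI M38-A broth microdilution with modifications: RPMI 1640 with L-glutamine, MOPS-buffered to pH 7, plus 2% glucose. Inoculum 1 × 10^5 to 5 × 10^5 CFU/ml from 3–5-day cultures. Incubated at 35°C for 48 h, humid. Read visually with a mirror. MIC = complete growth inhibition; echinocandin MEC = altered hyphal morphology. QC strain A. fumigatus ATCC 2004305.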

Aspergillus lentulus [2] = assay: Antimicrobial activity against Aspergillus lentulus isolate CNM-CM-3538 obtained from sputum of patient after 48 hrs by broth microdilution method; type: functional; conditions: isolate CNM-CM-3538, 48 h
How it was run: (§2)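 CLSI M38-A broth microdilution with modifications: RPMI 1640 with L-glutamine, 2% glucose, buffered to pH 7 with 0.165 M MOPS. Inoculum of 1 × 10^5 to 5 × 10^5 CFU/ml from 3- to 5-day-old cultures. Incubated 35°C, 48 h, humid. Visual reading with a mirror. MIC is complete growth inhibition; echinocandin MEC is hyphal morphological alteration. Azoles 8 to 0.015 μg/ml; others 16 to 0.03 μg/ml.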

[3] = test system: Neosartorya pseudofischeri; assay: Antimicrobial activity against Neosartorya pseudofischeri isolate CNM-CM-3769 obtained from sputum of patient after 48 hrs by broth microdilution method; type: functional; conditions: Aspergillus thermomutatus; how it was run: as §1
Neosartorya hiratsukae [4] = assay: Antimicrobial activity against Neosartorya hiratsukae isolate CNM-CM-3303 obtained from skin of patient after 48 hrs by broth microdilution method; type: functional; conditions: Aspergillus hiratsukae, isolate CNM-CM-3303, 48 h; how it was run: as §2
Aspergillus lentulus [5] = assay: Antimicrobial activity against Aspergillus lentulus isolate CNM-CM-3583 obtained from sputum of patient after 48 hrs by broth microdilution method; type: functional; conditions: isolate CNM-CM-3583, 48 h; how it was run: as §2
Neosartorya hiratsukae [6] = assay: Antimicrobial activity against Neosartorya hiratsukae isolate CNM-CM-3764 obtained from oropharyngeal exudate of patient after 48 hrs by broth microdilution method; type: functional; conditions: Aspergillus hiratsukae, isolate CNM-CM-3764, 48 h; how it was run: as §2
Neosartorya hiratsukae [7] = assay: Antimicrobial activity against Neosartorya hiratsukae isolate CNM-CM-3740 obtained from oropharyngeal exudate of patient after 48 hrs by broth microdilution method; type: functional; conditions: Aspergillus hiratsukae, isolate CNM-CM-3740, 48 h; how it was run: as §2
Aspergillus viridinutans [8] = assay: Antimicrobial activity against Aspergillus viridinutans isolate CNM-CM-4518 obtained from nail of patient after 48 hrs by broth microdilution method; type: functional; conditions: isolate CNM-CM-4518, 48 h; how it was run: as §2
Aspergillus lentulus [9] = assay: Antimicrobial activity against Aspergillus lentulus isolate CNM-CM-4387 obtained from sputum of patient after 48 hrs by broth microdilution method; type: functional; conditions: isolate CNM-CM-4387, 48 h; how it was run: as §2
[10] = test system: Aspergillus fumisynnematus; assay: Antimicrobial activity against Aspergillus fumisynnematus isolate CNM-CM-4063 obtained from bronchoalveolar aspirate of patient after 48 hrs by broth microdilution method; type: functional; conditions: isolate CNM-CM-4063, Lung; how it was run: as §2
Aspergillus lentulus [11] = assay: Antimicrobial activity against Aspergillus lentulus isolate CNM-CM-3364 obtained from bronchoalveolar lavage fluid of patient after 48 hrs by broth microdilution method; type: functional; conditions: isolate CNM-CM-3364, Lung; how it was run: as §2
[12] = test system: Aspergillus fumigatiaffinis; assay: Antimicrobial activity against Aspergillus fumigatiaffinis isolate CNM-CM-2280 obtained from sputum of patient after 48 hrs by broth microdilution method; conditions: isolate CNM-CM-2280, 48 h
Aspergillus lentulus [13] = assay: Antimicrobial activity against Aspergillus lentulus isolate CNM-CM-4330 obtained from sputum of patient after 48 hrs by broth microdilution method; type: functional; conditions: isolate CNM-CM-4330, 48 h; how it was run: as §2
Aspergillus lentulus [14] = assay: Antimicrobial activity against Aspergillus lentulus isolate CNM-CM-4415 obtained from sputum of patient after 48 hrs by broth microdilution method; type: functional; conditions: isolate CNM-CM-4415, 48 h; how it was run: as §2
Neosartorya hiratsukae [15] = assay: Antimicrobial activity against Neosartorya hiratsukae isolate CNM-CM-3305 obtained from skin of patient after 48 hrs by broth microdilution method; type: functional; conditions: Aspergillus hiratsukae, isolate CNM-CM-3305, 48 h; how it was run: as §2
Aspergillus lentulus [16] = assay: Antimicrobial activity against Aspergillus lentulus isolate CNM-CM-3599 obtained from sputum of patient after 48 hrs by broth microdilution method; type: functional; conditions: isolate CNM-CM-3599, 48 h; how it was run: as §2
Aspergillus lentulus [17] = assay: Antimicrobial activity against Aspergillus lentulus isolate CNM-CM-4370 obtained from sputum of patient after 48 hrs by broth microdilution method; type: functional; conditions: isolate CNM-CM-4370, 48 h; how it was run: as §2
[18] = test system: Neosartorya pseudofischeri; assay: Antimicrobial activity against Neosartorya pseudofischeri isolate CNM-CM-2270 obtained from sputum of patient after 48 hrs by broth microdilution method; type: functional; conditions: Aspergillus thermomutatus, isolate CNM-CM-2270, 48 h; how it was run: as §1
Aspergillus fumigatus = assay: Antimicrobial activity against Aspergillus fumigatus ATCC 2004305 after 48 hrs by broth microdilution method; type: functional; conditions: ATCC 2004305, 48 h
[19] = test system: Aspergillus fumigatiaffinis; assay: Antimicrobial activity against Aspergillus fumigatiaffinis isolate CNM-CM-3227 obtained from bronchoalveolar lavage fluid of patient after 48 hrs by broth microdilution method; conditions: isolate CNM-CM-3227, Lung
Aspergillus lentulus [20] = assay: Antimicrobial activity against Aspergillus lentulus isolate CNM-CM-4420 obtained from nail of patient after 48 hrs by broth microdilution method; type: functional; conditions: isolate CNM-CM-4420, 48 h; how it was run: as §2
Aspergillus lentulus [21] = assay: Antimicrobial activity against Aspergillus lentulus isolate CNM-CM-3537 obtained from sputum of patient after 48 hrs by broth microdilution method; type: functional; conditions: isolate CNM-CM-3537, 48 h; how it was run: as §2
Aspergillus lentulus [22] = assay: Antimicrobial activity against Aspergillus lentulus isolate CNM-CM-1290 obtained from sputum of patient after 48 hrs by broth microdilution method; type: functional; conditions: isolate CNM-CM-1290, 48 h; how it was run: as §2
[23] = test system: Neosartorya pseudofischeri; assay: Antimicrobial activity against Neosartorya pseudofischeri isolate CNM-CM-3914 obtained from nail of patient after 48 hrs by broth microdilution method; type: functional; conditions: Aspergillus thermomutatus, isolate CNM-CM-3914, 48 h; how it was run: as §1
Neosartorya hiratsukae [24] = assay: Antimicrobial activity against Neosartorya hiratsukae isolate CNM-CM-4328 obtained from cornea of patient after 48 hrs by broth microdilution method; type: functional; conditions: Aspergillus hiratsukae, isolate CNM-CM-4328, Cornea; how it was run: as §2
Aspergillus viridinutans [25] = assay: Antimicrobial activity against Aspergillus viridinutans isolate CNM-CM-3147 obtained from oropharyngeal exudate of patient after 48 hrs by broth microdilution method; type: functional; conditions: isolate CNM-CM-3147, 48 h; how it was run: as §2
Aspergillus lentulus [26] = assay: Antimicrobial activity against Aspergillus lentulus isolate CNM-CM-4426 obtained from sputum of patient after 48 hrs by broth microdilution method; type: functional; conditions: isolate CNM-CM-4426, 48 h; how it was run: as §2
Aspergillus lentulus [27] = assay: Antimicrobial activity against Aspergillus lentulus isolate CNM-CM-4428 obtained from skin of patient after 48 hrs by broth microdilution method; type: functional; conditions: isolate CNM-CM-4428, 48 h; how it was run: as §2
Aspergillus lentulus [28] = assay: Antimicrobial activity against Aspergillus lentulus isolate CNM-CM-3134 obtained from sputum of patient after 48 hrs by broth microdilution method; type: functional; conditions: isolate CNM-CM-3134, 48 h; how it was run: as §2

## CCC(C)n1ncn(-c2ccc(N3CCN(c4ccc(OCC5COC(Cn6cncn6)(c6ccc(Cl)cc6Cl)O5)cc4)CC3)cc2)c1=O (stereo not drawn) [ITRACONAZOLE]
[1]
  MIC: 11 µg/mL (≈ 15.6 µM)
Aspergillus lentulus [2]
  MIC: 8.25 µg/mL (≈ 11.7 µM)
[3]
  MIC: 8 µg/mL (≈ 11.3 µM)
Neosartorya hiratsukae [4]
  MIC: 0.12 µg/mL (≈ 0.17 µM)
Aspergillus lentulus [5]
  MIC: 0.43 µg/mL (≈ 0.609 µM)
Neosartorya hiratsukae [6]
  MIC: 0.33 µg/mL (≈ 0.468 µM)
Neosartorya hiratsukae [7]
  MIC: 0.16 µg/mL (≈ 0.227 µM)
Aspergillus viridinutans [8]
  MIC: 16 µg/mL (≈ 22.7 µM)
Aspergillus lentulus [9]
  MIC: 8 µg/mL (≈ 11.3 µM)
[10]
  MIC: 0.25 µg/mL (≈ 0.354 µM)
Aspergillus lentulus [11]
  MIC: 8 µg/mL (≈ 11.3 µM)
[12]
  MIC: 6.66 µg/mL (≈ 9.44 µM)
Aspergillus lentulus [13]
  MIC: 6 µg/mL (≈ 8.5 µM)
Aspergillus lentulus [14]
  MIC: 16 µg/mL (≈ 22.7 µM)
Neosartorya hiratsukae [15]
  MIC: 0.185 µg/mL (≈ 0.262 µM)
Aspergillus lentulus [16]
  MIC: 0.5 µg/mL (≈ 0.709 µM)
Aspergillus lentulus [17]
  MIC: 8 µg/mL (≈ 11.3 µM)
[18]
  MIC: 8 µg/mL (≈ 11.3 µM)
Aspergillus fumigatus
  MIC: 0.125 µg/mL (≈ 0.177 µM)
[19]
  MIC: 8 µg/mL (≈ 11.3 µM)
Aspergillus lentulus [20]
  MIC: 8 µg/mL (≈ 11.3 µM)
Aspergillus lentulus [21]
  MIC: 8.25 µg/mL (≈ 11.7 µM)
Aspergillus lentulus [22]
  MIC: 9.25 µg/mL (≈ 13.1 µM)
[23]
  MIC: 16 µg/mL (≈ 22.7 µM)
Neosartorya hiratsukae [24]
  MIC: 0.25 µg/mL (≈ 0.354 µM)
Aspergillus viridinutans [25]
  MIC: 14.4 µg/mL (≈ 20.4 µM)
Aspergillus lentulus [26]
  MIC: 6.66 µg/mL (≈ 9.44 µM)
Aspergillus lentulus [27]
  MIC: 7 µg/mL (≈ 9.92 µM)
Aspergillus lentulus [28]
  MIC: 10.2 µg/mL (≈ 14.5 µM)

## CCCCCOc1ccc(-c2cc(-c3ccc(C(=O)N[C@H]4C[C@@H](O)[C@@H](O)NC(=O)[C@@H]5[C@@H](O)[C@@H](C)CN5C(=O)[C@H]([C@H](O)CC(N)=O)NC(=O)[C@H]([C@H](O)[C@@H](O)c5ccc(O)c(OS(=O)(=O)O)c5)NC(=O)[C@@H]5C[C@@H](O)CN5C(=O)[C@H]([C@@H](C)O)NC4=O)cc3)no2)cc1 [MICAFUNGIN] (X1-[Orn(4R-OH,5R-OH)]T[Hyp][hTyr(3S-OH,4S-OH,3'-OSO3H)][Gln(3R-OH)][Pro(3S-OH,4S-Me)]; lactam 1-C)
[1]; read-out: MEC
  minimal effective concentration: 0.03 µg/mL
Aspergillus lentulus [2]; read-out: MEC
  minimal effective concentration: 0.1 µg/mL
[3]; read-out: MEC
  minimal effective concentration: 0.06 µg/mL
Neosartorya hiratsukae [4]; read-out: MEC
  minimal effective concentration: 0.03 µg/mL
Aspergillus lentulus [5]; read-out: MEC
  minimal effective concentration: 0.03 µg/mL
Neosartorya hiratsukae [6]; read-out: MEC
  minimal effective concentration: 0.04 µg/mL
Neosartorya hiratsukae [7]; read-out: MEC
  minimal effective concentration: 0.03 µg/mL
Aspergillus viridinutans [8]; read-out: MEC
  minimal effective concentration: 0.03 µg/mL
Aspergillus lentulus [9]; read-out: MEC
  minimal effective concentration: 0.03 µg/mL
[10]; read-out: MEC
  minimal effective concentration: 0.03 µg/mL
Aspergillus lentulus [11]; read-out: MEC
  minimal effective concentration: 0.03 µg/mL
[12]; read-out: MEC
  minimal effective concentration: 0.04 µg/mL
Aspergillus lentulus [13]; read-out: MEC
  minimal effective concentration: 0.03 µg/mL
Aspergillus lentulus [14]; read-out: MEC
  minimal effective concentration: 0.03 µg/mL
Neosartorya hiratsukae [15]; read-out: MEC
  minimal effective concentration: 0.14 µg/mL
Aspergillus lentulus [16]; read-out: MEC
  minimal effective concentration: 0.03 µg/mL
Aspergillus lentulus [17]; read-out: MEC
  minimal effective concentration: 0.03 µg/mL
[18]; read-out: MEC
  minimal effective concentration: 0.26 µg/mL
Aspergillus fumigatus; read-out: MEC
  minimal effective concentration: 0.03 µg/mL
[19]; read-out: MEC
  minimal effective concentration: 0.08 µg/mL
Aspergillus lentulus [20]; read-out: MEC
  minimal effective concentration: 0.03 µg/mL
Aspergillus lentulus [21]; read-out: MEC
  minimal effective concentration: 0.04 µg/mL
Aspergillus lentulus [22]; read-out: MEC
  minimal effective concentration: 0.05 µg/mL
[23]; read-out: MEC
  minimal effective concentration: 0.03 µg/mL
Neosartorya hiratsukae [24]; read-out: MEC
  minimal effective concentration: 0.03 µg/mL
Aspergillus viridinutans [25]; read-out: MEC
  minimal effective concentration: 0.2 µg/mL
Aspergillus lentulus [26]; read-out: MEC
  minimal effective concentration: 0.03 µg/mL
Aspergillus lentulus [27]; read-out: MEC
  minimal effective concentration: 0.03 µg/mL
Aspergillus lentulus [28]; read-out: MEC
  minimal effective concentration: 0.07 µg/mL
